“Also recorded” adds a separate entry of the source.
Legend:
[1] = Ligand protonation constants by potentiometric titration; type: physicochemical; details: 25 °C, I = 0.1 M KCl
[2] = type: binding; details: [UO2^2+]tot = 10^−6 M, [L]tot = 10^−5 M, 25 °C, I = 0.1 M KCl
[3] = type: binding; details: for k2 (pH 7.4), second-order rate constant for complexation of UO2^2+: TRIS buffer pH 7.4, 25 °C; for k2 (pH 5), second-order rate constant for complexation of UO2^2+: aqueous citrate buffer pH 5, 25 °C
mice = assay: Ex vivo biodistribution of uranium in mice by ICP-MS; details: for stability of the uranium complex in vivo: biodistribution, label is the ligand of the complex; for uranium uptake in bone (tibia) / clearance from blood / uranium in soft organs (lung, liver, kidney, spleen): 4 mg/kg intravenous injection, ICP-MS; for uranium uptake in bone (tibia): 30 min, 2 h and 24 h
[4] = Ligand protonation constants by semi-batch spectrophotometric titration; type: physicochemical; details: 25 °C, I = 0.1 M KCl
In short: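 Semi-batch spectrophotometric titration of test ligands (those not titrated potentiometrically) at 25 °C, ionic strength 0.1 M with KCl as supporting electrolyte; protonation constants fitted from the titration data; uncertainty given as standard deviation of the last digit.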

[5] = Initial pH potentiometric experiments with UO2^2+; type: binding; details: lowest electrode-calibrated pH value of 2.4
[6] = Kinetic stability challenge with hydroxyapatite; type: physicochemical; details: 2000 equiv. HAP, 0.1 M TRIS, 37 °C, arsenazo III indicator
[7] = Aqueous solubility of the complexes; type: physicochemical; details: in words

Structure (SMILES)	pUO2 (pH 7.4) = −log[UO2^2+]free [2]	k2 (pH 7.4), second-order rate constant for complexation of UO2^2+ [3] [M^−1 s^−1]	k2 (pH 5), second-order rate constant for complexation of UO2^2+ [3] [M^−1 s^−1]	stability of the uranium complex in vivo (mice)	uranium uptake in bone (tibia) (mice)	clearance from blood (mice)	uranium in soft organs (lung, liver, kidney, spleen) (mice)	also measured
O=C(O)c1cccc(CNC2CCCCC2NCc2cccc(C(=O)O)n2)n1 (stereo not drawn) [H2CHXdedpa]	17.72	1190 ± 150	1320 ± 140	stable in vivo	–	–	–	pKa1 [1]: 9.39(2); pKa2 [1]: 6.43(6); pKa3 [1]: 3.15(6); pKa4 [1]: 2.40(8)
Oc1cccc2ccc(CNC3CCCCC3NCc3ccc4cccc(O)c4n3)nc12 (stereo not drawn) [H2CHXhox]	19.98	2850 ± 380	140 ± 5	–	–	–	–	pKa1 [4]: 10.95(9); pKa2 [4]: 10.18(2); pKa3 [4]: 8.72(7); pKa4 [4]: 5.37(2)
O=C(O)c1cccc(CNCCNCc2cccc(C(=O)O)n2)n1 [H2dedpa]	17.46	450 ± 40	420 ± 28	stable in vivo	–	–	–	pKa1 [1]: 8.95(3); pKa2 [1]: 6.32(6); pKa3 [1]: 3.15(6); pKa4 [1]: 2.28(7); free UO2^2+ present [5]: < 5%
Oc1cccc2ccc(CNCCNCc3ccc4cccc(O)c4n3)nc12 [H2hox]	19.80	3420 ± 340	73 ± 5	stable in vivo	–	–	–	pKa1 [4]: 11.0(1); pKa2 [4]: 10.10(8); pKa3 [4]: 8.63(5); pKa4 [4]: 6.1(3)
O.O.O.O.O.O.O=[N+]([O-])O.O=[N+]([O-])O.[O]=[U]=[O] [UO2(NO3)2·6H2O]	–	–	–	–	–	–	–	original uranium remaining in solution with HAP ([6]; after 12 h): 10%; uranium remaining in solution with HAP ([6]; by 120 h): undetectable
O=C([O-])c1cccc(CNC2CCCCC2NCc2cccc(C(=O)[O-])n2)n1.[O]=[U+2]=[O] (stereo not drawn) [[UO2(CHXdedpa)]]	–	–	–	–	minimal uptake in the bone	rapidly cleared from the blood	low but detectable values of uranium were found in the lung, liver and kidney	–
[O-]c1cccc2ccc(CNC3CCCCC3NCc3ccc4cccc([O-])c4n3)nc12.[O]=[U+2]=[O] (stereo not drawn) [[UO2(CHXhox)]]	–	–	–	–	–	–	–	aqueous solubility [7]: low solubility in water; also recorded: poor aqueous solubility; lethality upon injection (mice; intravenous injection): precipitation in the circulatory system upon injection causing lethality
O=C([O-])c1cccc(CNCCNCc2cccc(C(=O)[O-])n2)n1.[O]=[U+2]=[O] [[UO2(dedpa)]]	–	–	–	–	minimal uptake in the bone	rapidly cleared from the blood	low but detectable values of uranium were found in the lung, liver and kidney	–
[O-]c1cccc2ccc(CNCCNCc3ccc4cccc([O-])c4n3)nc12.[O]=[U+2]=[O] [[UO2(hox)]]	–	–	–	–	minimal uptake in the bone	rapidly cleared from the blood	significant accumulation of uranium in the lungs	–
